Measurements: ChEMBL document CHEMBL3351826, “Synthesis of pyrazolo[4,3-e][1,2,4]triazine sulfonamides, novel Sildenafil analogs with tyrosinase inhibitory activity” (Bioorg Med Chem, 2014)
Values after ≈ are worked out from the molar mass of the structure shown. Active and inactive are the calls of the source. The rule behind the calls is not given here.

What was measured:
[1] = Inhibition of Leptosphaeria sacchari tyrosinase using L-DOPA as substrate incubated for 10 mins prior to substrate addition […] by spectrophotometry
[2] = test system: Leptosphaeria sacchari; assay: Inhibition of Leptosphaeria sacchari tyrosinase using L-DOPA as substrate at 0.3 mg/ml incubated for 10 mins prior to substrate addition […] by spectrophotometry
[3] = test system: Leptosphaeria sacchari; assay: Inhibition of Leptosphaeria sacchari tyrosinase using L-DOPA as substrate assessed as remaining activity at 0.3 mg/ml incubated for 10 mins prior to substrate addition […] by spectrophotometry
[4] = organism: Oryctolagus cuniculus; assay: Inhibition of rabbit platelet PDE5A using [3H]cGMP as substrate at 1 uM after 30 mins by scintillation proximity assay
Summary of the method: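 PDE5A isolated from rabbit platelets; tritium scintillation proximity assay in 50 mM Tris-HCl pH 7.5 with 8.3 mM MgCl2 and 1.7 mM EGTA. Compounds tested at 1 µM from DMSO stock, final DMSO <1%. Enzyme limited to ≤15% substrate hydrolysis. Duplicates. % inhibition = [1 − (CPM sample − blank)/(CPM water control − blank)] × 100.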

[5] = test system: Leptosphaeria sacchari; assay: Inhibition of Leptosphaeria sacchari tyrosinase using L-DOPA as substrate at 1 mM incubated for 10 mins prior to substrate addition […] by spectrophotometry
[6] = test system: Leptosphaeria sacchari; assay: Inhibition of Leptosphaeria sacchari tyrosinase using L-DOPA as substrate at 0.1 mM incubated for 10 mins prior to substrate addition […] by spectrophotometry

Compound | IC50 [1] [µg/mL] | inhibition [2] [%] | Activity [3] [%] | inhibition [4] [%] | inhibition [5] | inhibition [6] [%]
CCOc1ccc(S(=O)(=O)N2CCN(C)CC2)cc1-c1nnc2nn(C)c(C)c2n1 | 140 (≈ 324 µM) | 54.8 | 45.2 | 0 | – | –
CCOc1ccc(S(=O)(=O)N2CCN(C)CC2)cc1-c1nnc2c(n1)c(C)nn2C | 110 (≈ 255 µM) | 58.8 | 41.2 | 6 | – | –
CCOc1ccc(S(=O)(=O)NCCO)cc1-c1nnc2c(n1)c(C)nn2C | 100 (≈ 255 µM) | 39.5 | 60.5 | – | – | –
c1nnc2[nH]ncc2n1 | – | – | – | – | Active | 48
CCOc1ccc(S(=O)(=O)N2CCNCC2)cc1-c1nnc2c(n1)c(C)nn2C | 80 (≈ 192 µM) | 70.5 | 29.5 | 26.5 | – | –
CCOc1ccc(S(=O)(=O)NCCNS(=O)(=O)c2ccc(OCC)c(-c3nnc4c(n3)c(C)nn4C)c2)cc1-c1nnc2c(n1)c(C)nn2C | 900 (≈ 1250 µM) | 79.7 | 20.2 | 28.1 | – | –
CCOc1ccc(S(=O)(=O)N2CCCCC2)cc1-c1nnc2c(n1)c(C)nn2C | 120 (≈ 288 µM) | 59.8 | 40.2 | 29.5 | – | –
CCOc1ccc(S(=O)(=O)N2CCN(S(=O)(=O)c3ccc(OCC)c(-c4nnc5c(n4)c(C)nn5C)c3)CC2)cc1-c1nnc2c(n1)c(C)nn2C | – | – | – | 11.4 | – | –
CCOc1ccc(S(=O)(=O)N2CCCC2)cc1-c1nnc2c(n1)c(C)nn2C | 90 (≈ 224 µM) | 60.4 | 39.6 | 24.1 | – | –
CCOc1ccc(S(=O)(=O)N2CCCN(S(=O)(=O)c3ccc(OCC)c(-c4nnc5c(n4)c(C)nn5C)c3)CC2)cc1-c1nnc2c(n1)c(C)nn2C | – | – | – | 26.7 | – | –
CCCc1nn(C)c2nnc(-c3cc(S(=O)(=O)N4CCN(C)CC4)ccc3OCC)nc12 | 120 (≈ 261 µM) | 57.1 | 42.9 | 5.8 | – | –
CCOc1ccc(S(=O)(=O)N2CCOCC2)cc1-c1nnc2c(n1)c(C)nn2C | 150 (≈ 358 µM) | 51.4 | 48.6 | 0 | – | –
CCOc1ccc(S(=O)(=O)NCCN2CCOCC2)cc1-c1nnc2c(n1)c(C)nn2C | 150 (≈ 325 µM) | 62.1 | 37.9 | 13.3 | – | –
CCOc1ccc(S(=O)(=O)N(CC)CC)cc1-c1nnc2c(n1)c(C)nn2C | 120 (≈ 297 µM) | 68.3 | 31.7 | 16.4 | – | –
CCOc1ccc(S(=O)(=O)N2CCCNCC2)cc1-c1nnc2c(n1)c(C)nn2C | 100 (≈ 232 µM) | 62.1 | 33.5 | 0.6 | – | –
CCOc1ccc(S(=O)(=O)NCCN)cc1-c1nnc2c(n1)c(C)nn2C | 70 (≈ 179 µM) | 96.3 | 3.7 | 0 | – | –
CCCc1nn(C)c2c(=O)[nH]c(-c3cc(S(=O)(=O)N4CCN(C)CC4)ccc3OCC)nc12 | – | – | – | 98.9 | – | –
